Results: ChEMBL document CHEMBL3596131, “Discovery of a novel trans-1,4-dioxycyclohexane GPR119 agonist series” (Bioorg Med Chem Lett, 2015)
Active and inactive are the calls of the source. The calls are words filed in the database; no cut-off is given here.

Key:
[1] = molecular target: T1, Glucose-dependent insulinotropic receptor (Rattus norvegicus, UniProt Q7TQN8); assay: Agonist activity at rat GPR119 by HTRF cAMP assay; type: functional
T1 sequence (Q7TQN8 whole entry): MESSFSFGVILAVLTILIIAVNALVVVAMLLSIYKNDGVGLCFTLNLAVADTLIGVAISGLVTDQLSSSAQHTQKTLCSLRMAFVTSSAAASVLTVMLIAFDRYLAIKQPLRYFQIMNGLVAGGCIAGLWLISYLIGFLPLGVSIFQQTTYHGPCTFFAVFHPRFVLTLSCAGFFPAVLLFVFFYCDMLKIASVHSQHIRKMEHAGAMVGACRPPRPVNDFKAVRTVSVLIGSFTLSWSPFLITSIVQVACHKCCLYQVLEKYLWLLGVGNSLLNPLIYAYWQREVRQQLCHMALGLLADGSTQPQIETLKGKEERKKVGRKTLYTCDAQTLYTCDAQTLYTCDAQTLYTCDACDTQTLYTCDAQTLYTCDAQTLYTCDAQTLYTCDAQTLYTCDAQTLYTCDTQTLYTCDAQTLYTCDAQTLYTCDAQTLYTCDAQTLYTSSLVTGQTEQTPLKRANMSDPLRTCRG

[2] = molecular target: T2, Glucose-dependent insulinotropic receptor (Rattus norvegicus) (UniProt Q7TQN8); assay: Agonist activity at rat GPR119 by HTRF cAMP assay relative to AR231453; type: functional
T2 sequence (whole entry): T1 sequence (Q7TQN8 whole entry)

[3] = molecular target: T3, Glucose-dependent insulinotropic receptor (Homo sapiens, UniProt Q8TDV5); assay: Agonist activity at human GPR119 by HTRF cAMP assay; type: functional
T3 sequence (Q8TDV5 whole entry): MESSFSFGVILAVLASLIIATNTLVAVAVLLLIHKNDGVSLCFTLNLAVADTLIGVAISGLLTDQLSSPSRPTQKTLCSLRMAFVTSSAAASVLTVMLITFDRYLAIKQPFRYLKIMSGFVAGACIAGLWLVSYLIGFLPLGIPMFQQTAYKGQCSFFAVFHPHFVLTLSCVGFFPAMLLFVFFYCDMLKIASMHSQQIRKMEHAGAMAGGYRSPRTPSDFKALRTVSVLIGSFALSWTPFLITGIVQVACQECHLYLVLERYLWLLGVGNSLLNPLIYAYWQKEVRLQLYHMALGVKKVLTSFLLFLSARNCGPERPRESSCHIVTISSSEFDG

[4] = molecular target: T4, Glucose-dependent insulinotropic receptor (Homo sapiens) (UniProt Q8TDV5); assay: Agonist activity at human GPR119 by HTRF cAMP assay relative to AR231453; type: functional
T4 sequence (whole entry): T3 sequence (Q8TDV5 whole entry)

[5] = Half life in mouse liver microsomes; type: ADME
[6] = Half life in rat liver microsomes; type: ADME
[7] = Half life in human liver microsomes; type: ADME
[8] = molecular target: T3, Glucose-dependent insulinotropic receptor; assay: Agonist activity at human GPR119 by serum shift assay
Method in brief: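 HTRF cAMP read-out with cells plated overnight; growth medium swapped for fetal bovine serum-containing medium. Compounds serially diluted in DMSO, then in PBS with IBMX and 0.1% BSA to 2× concentration (1% DMSO) before addition. Potency compared with and without serum.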

Rattus norvegicus = organism: Rattus norvegicus; assay: Toxicity in rat assessed as physical mobility impairment; type: organism-based; conditions: in vivo
Mus musculus = assay: In vivo activation of GPR119 in normoglycemic 129SVE mouse assessed as increase in GIP level in plasma at 30 mg/kg, po measured after 45 mins relative to vehicle-treated control; type: functional, organism-based
Method in brief: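 Normoglycemic male 129SVE mice dosed orally (3 and 30 mg/kg); plasma GIP measured 45 min after dosing versus vehicle-treated controls; AR231453 at 30 mg/kg as reference agonist.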

SMILES | EC50 [1] | Emax [2] | EC50 [3] | Emax [4] | half-life [5] | half-life [6] | half-life [7] | EC50 [8] | Activity (Rattus norvegicus) | Activity (Mus musculus)
C[C@@H](CF)OC(=O)N1CCC(O[C@H]2CC[C@H](Oc3cnc(S(C)(=O)=O)cn3)CC2)CC1 | 356 nM | 123% | 31.1 nM | 105% | – | – | – | – | – | –
CS(=O)(=O)c1cnc(O[C@H]2CC[C@H](OC3CCN(CC(F)(F)F)CC3)CC2)cn1 | 1960 nM | 105% | 776 nM | 91% | – | – | – | – | – | –
CS(=O)(=O)c1cnc(O[C@H]2CC[C@H](OC3CCN(C(=O)OC(CF)CF)CC3)CC2)cn1 | 467 nM | 128% | 65.1 nM | 114% | > 1 h | > 1 h | > 1 h | – | – | –
CC(C)(C)OC(=O)N1CCC(OC2CCC(Oc3ccc(S(C)(=O)=O)cc3)CC2)CC1 (mixture of isomers) | – | – | > 200 nM | – | – | – | – | – | – | –
Cc1nc(O[C@H]2CC[C@H](OC3CCN(C(=O)OC(C)(C)C)CC3)CC2)ccc1C(=O)N(C)C | 400 nM | 111% | 262 nM | 121% | – | – | – | – | – | –
CCC(F)(F)C(=O)N1CCC(O[C@H]2CC[C@H](Oc3cnc(S(C)(=O)=O)cn3)CC2)CC1 | 66.9 nM | 126% | 5.3 nM | 107% | 0.05 h | > 1 h | > 1 h | 28.7 nM | – | –
CC(C)(C)OC(=O)N1CCC(O[C@H]2CC[C@H](Oc3ccc(S(C)(=O)=O)nn3)CC2)CC1 | 1160 nM | 86% | 651 nM | 97% | – | – | – | – | – | –
CC(C)(C)OC(=O)N1CCC(O[C@H]2CC[C@H](Oc3ccc(S(C)(=O)=O)cc3)CC2)CC1 | 94 nM | 120% | 16.1 nM | 115% | – | – | – | – | – | –
COc1c(Nc2ccc(S(C)(=O)=O)nc2C)ncnc1OC1CCN(C(=O)OC(C)C)CC1 | – | 89% | – | 75% | – | – | – | – | – | –
CC(C)(C)OC(=O)N1CCC(O[C@H]2CC[C@H](Oc3ccc(S(C)(=O)=O)cc3F)CC2)CC1 | 61 nM | 119% | 8.5 nM | 113% | – | – | – | 227 nM | – | –
CS(=O)(=O)c1cnc(O[C@H]2CC[C@H](OC3CCN(C(=O)OC(C(F)(F)F)C(F)(F)F)CC3)CC2)cn1 | 10.9 nM | 121% | 1.2 nM | 104% | > 1 h | > 1 h | > 1 h | 45.2 nM | Dose-dependent effect | –
CC1(OC(=O)N2CCC(O[C@H]3CC[C@H](Oc4cnc(S(C)(=O)=O)cn4)CC3)CC2)CC1 | 138 nM | 123% | 25.9 nM | 118% | – | – | – | – | – | –
CC(C)c1noc(C2CCN(c3ncnc(Nc4ccc(S(C)(=O)=O)cc4F)c3[N+](=O)[O-])CC2)n1 | – | – | – | – | – | – | – | – | – | Active
CS(=O)(=O)c1cnc(O[C@H]2CC[C@H](OC3CCN(C(=O)OC4CCOC4)CC3)CC2)cn1 (stereo partly specified) | 1500 nM | 109% | 427 nM | 105% | – | – | – | – | – | –
CC(C)OC(=O)N1CCC(O[C@H]2CC[C@H](Oc3ccc(S(C)(=O)=O)nc3)CC2)CC1 | 201 nM | 125% | 13 nM | 101% | – | – | – | – | – | –
CC(C)(C)OC(=O)N1CCC(O[C@H]2CC[C@@H](Oc3ccc(S(C)(=O)=O)cc3)CC2)CC1 | 1390 nM | 121% | – | 120% | – | – | – | – | – | –
CC(C)(C)OC(=O)N1CCC(O[C@H]2CC[C@H](Oc3ccc(S(C)(=O)=O)c(F)c3)CC2)CC1 | 167 nM | 109% | 52 nM | 106% | – | – | – | – | – | –
CC(C)S(=O)(=O)c1cnc(O[C@H]2CC[C@H](OC3CCN(C(=O)OC(C)(C)C)CC3)CC2)cn1 | 54 nM | 128% | 18.5 nM | 109% | – | – | – | – | – | –
